What was measured:
[1] = test system: Plasmodium vinckei petteri; assay: Antimalarial activity against Plasmodium vinckei petteri 279BY infected Swiss mice (Mus musculus) at daily peroral dose for 4 days; assay type: functional; details: po, 96 h
Summary of the method: (§1)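 Female Swiss mice infected iv with 10⁷ P. vinckei petteri 279BY parasites (about 0.5% parasitemia on day 1). Dosed ip or orally once daily on days 1–4 post-infection. Parasitemia read on day 5 and expressed as % of untreated control. Three mice per dose; mean ± SEM.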

[2] = test system: Plasmodium vinckei petteri; assay: Antimalarial activity against Plasmodium vinckei petteri 279BY infected Swiss mice (Mus musculus) at daily intraperitoneal dose for 4 days; assay type: functional; details: ip, 96 h; summary of the method: as §1
Plasmodium falciparum = assay: Antimalarial activity after 48 hrs against chloroquine-sensitive Plasmodium falciparum Nigerian by [3H]hypoxanthine uptake; assay type: functional, organism-based
Summary of the method: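 IC50 against P. falciparum given as the mean of at least two independent experiments, each run in duplicate.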

[3] = test system: Plasmodium vinckei petteri; assay: Antimalarial activity against Plasmodium vinckei petteri 279BY infected Swiss mice (Mus musculus) at 120 mg/kg/day peroral dose over 4 days; assay type: functional; details: route oral; summary of the method: as §1
[4] = test system: Plasmodium vinckei petteri; assay: Antimalarial activity against Plasmodium vinckei petteri 279BY infected Swiss mice (Mus musculus) at 180 mg/kg/day peroral dose over 4 days; assay type: functional; details: route oral; summary of the method: as §1
[5] = test system: Plasmodium vinckei petteri; assay: Antimalarial activity against Plasmodium vinckei petteri 279BY infected Swiss mice (Mus musculus) at 20 mg/kg/day intraperitoneal dose over 4 days; assay type: functional; summary of the method: as §1

Row | SMILES | IC50 (Plasmodium falciparum) [nM] | ED50 [1] [mg/kg] | ED50 [2] [mg/kg] | Activity [3] [%] | Activity [4] [%] | Activity [5] [%]
1 | N=C(N)CCCCCCCCCCCCC(=N)N [TETRADECANEBIS(IMIDAMIDE)] | – | > 100 | > 10 | – | – | –
2 | NC(=O)c1nc(CCCCCCCCCCCCc2noc(C(N)=O)n2)no1 | 7000 | – | > 20 | – | – | –
3 | N#Cc1nc(CCCCCCCCCCCCc2noc(C#N)n2)no1 | 100000 | – | > 20 | – | – | –
4 | N=C(CCCCCCCCCCCC/C(N)=N\OC(=O)Nc1ccccc1)NOC(=O)Nc1ccccc1 | – | > 180 | > 20 | – | – | –
5 | CS(=O)(=O)O/N=C(/N)CCCCCCCCCCCCC(=N)NOS(C)(=O)=O | 2.5 | 40 | 7 | – | – | –
6 | CC(=O)O/N=C(/N)CCCCCCCCCCCCC(=N)NOC(C)=O | 1400 | > 90 | > 10 | – | – | –
7 | N=C(CCCCCCCCCCCC/C(N)=N\OC(=O)c1ccccc1)NOC(=O)c1ccccc1 | 1100 | > 90 | > 10 | – | – | –
8 | CO/N=C(/N)CCCCCCCCCCCCC(=N)NOC | 6800 | 180 | > 20 | – | 50 | –
9 | Cc1c(CCO)sc[n+]1CCCCCCCCCCCC[n+]1csc(CCO)c1C [ALBITIAZOLIUM BROMIDE] | 2.2 | – | – | – | – | –

More lines, main results first:

Row | IC50 (Plasmodium falciparum) [nM] | SMILES | ED50 [1] [mg/kg] | ED50 [2] [mg/kg] | Activity [3] [%] | Activity [4] [%] | Activity [5] [%]
10 | 180 | CCNC(=O)O/N=C(/N)CCCCCCCCCCCCC(=N)NOC(=O)NCC | 90 | > 20 | 80 | – | –
11 | 9200 | O=c1[nH]c(CCCCCCCCCCCCc2noc(=O)[nH]2)no1 | 100 | > 20 | – | – | –
12 | 3500 | N/C(CCCCCCCCCCCC/C(N)=N/O)=N\O | 120 | – | – | – | –
13 | 17.5 | O=c1[nH]c(CCCCCCCCCCCCc2nsc(=O)[nH]2)ns1 | > 120 | 20 | 25 | – | 50

Reference: ChEMBL document CHEMBL1143339, “Design and synthesis of amidoxime derivatives for orally potent C-alkylamidine-based antimalarial agents” (Bioorg Med Chem Lett, 2009)
